Data published in ChEMBL document CHEMBL3414433, “Discovery and profiling of a selective and efficacious Syk inhibitor” (J Med Chem, 2015).
The source made the active and inactive calls. The rule behind the calls is not given here.

What was measured:
[1] = biological target: Tyrosine-protein kinase SYK (Homo sapiens, UniProt P43405); assay: Inhibition of Syk in anti-igM stimulated human Ramos B cells assessed as phospho-BLNK level preincubated for 30 mins followed by anti-IgM stimulation measured after 15 mins by flow cytometric analysis; format: cell-based
[2] = Clearance in Sprague-Dawley rat at 1 mg/kg, iv and 3 mg/kg, po administered as cassette dosing; format: ADME, organism-based; settings: in vivo
In short: (§1)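 Rat PK: i.v. 1 mg/kg in NMP/PEG200 (3:7); p.o. 3 mg/kg in CMC/water/Tween (0.5:99:0.5). Exposure values dose normalized.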

Rattus norvegicus [3] = assay: Dose normalized AUC in Sprague-Dawley rat at 1 mg/kg, iv administered as cassette dosing; format: ADME, organism-based; set-up: dose 1 mg/kg, route intravenous; settings: in vivo; in short: as §1
Rattus norvegicus [4] = assay: Dose normalized Cmax in Sprague-Dawley rat at 1 mg/kg, iv and 3 mg/kg, po administered as cassette dosing; format: ADME, organism-based; settings: in vivo; in short: as §1
Canis familiaris [5] = assay: Dose normalized AUC in Beagle dog at 0.3 mg/kg, po; format: ADME, organism-based, Canis lupus familiaris; set-up: dose 0.3 mg/kg, route oral; settings: in vivo
In short: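 One-in-one dosing in Beagle dogs: i.v. 0.1 mg/kg in NMP/PEG200 (3:7); p.o. 0.3 mg/kg in MC/water (0.5:99.5). Exposure values dose normalized.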

[6] = Oral bioavailability in Beagle dog at 0.3 mg/kg; format: ADME, organism-based, Canis lupus familiaris; settings: in vivo
In short: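 Beagle dogs dosed one-in-one. The i.v. dose was 0.1 mg/kg in NMP/PEG200 (3:7), and the p.o. dose was 0.3 mg/kg in MC/water (0.5:99.5). Blood levels were followed after each route.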

[7] = biological target: T1, Tyrosine-protein kinase receptor UFO (Homo sapiens, UniProt P30530); assay: Competitive binding affinity to human AXL
T1 sequence (P30530 whole entry): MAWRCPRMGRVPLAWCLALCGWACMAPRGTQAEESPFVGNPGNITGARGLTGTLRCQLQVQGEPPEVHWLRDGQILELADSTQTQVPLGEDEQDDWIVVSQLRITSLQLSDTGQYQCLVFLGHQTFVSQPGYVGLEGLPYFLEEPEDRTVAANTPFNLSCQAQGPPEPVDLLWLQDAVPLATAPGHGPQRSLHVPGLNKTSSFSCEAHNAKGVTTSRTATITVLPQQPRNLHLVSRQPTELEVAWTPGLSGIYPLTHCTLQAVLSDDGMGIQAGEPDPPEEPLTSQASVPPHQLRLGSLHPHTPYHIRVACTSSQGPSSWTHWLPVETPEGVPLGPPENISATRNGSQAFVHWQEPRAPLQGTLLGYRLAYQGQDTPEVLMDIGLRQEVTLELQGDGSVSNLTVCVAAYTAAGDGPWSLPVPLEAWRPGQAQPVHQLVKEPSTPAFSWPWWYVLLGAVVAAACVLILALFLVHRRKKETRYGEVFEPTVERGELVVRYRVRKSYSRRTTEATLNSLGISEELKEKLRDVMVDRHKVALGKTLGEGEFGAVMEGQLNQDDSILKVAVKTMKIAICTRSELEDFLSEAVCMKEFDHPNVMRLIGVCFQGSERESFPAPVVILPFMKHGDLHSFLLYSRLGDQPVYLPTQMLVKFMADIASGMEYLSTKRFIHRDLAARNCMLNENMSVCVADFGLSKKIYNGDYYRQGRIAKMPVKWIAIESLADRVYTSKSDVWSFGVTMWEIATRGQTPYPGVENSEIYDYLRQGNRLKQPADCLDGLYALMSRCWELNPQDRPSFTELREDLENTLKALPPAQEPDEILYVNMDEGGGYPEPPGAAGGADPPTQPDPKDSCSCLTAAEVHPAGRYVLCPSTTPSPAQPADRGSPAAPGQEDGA

[8] = biological target: T2, Mitogen-activated protein kinase kinase kinase 2 (Homo sapiens, UniProt Q9Y2U5); assay: Competitive binding affinity to human MAP3K2
T2 sequence (Q9Y2U5 whole entry): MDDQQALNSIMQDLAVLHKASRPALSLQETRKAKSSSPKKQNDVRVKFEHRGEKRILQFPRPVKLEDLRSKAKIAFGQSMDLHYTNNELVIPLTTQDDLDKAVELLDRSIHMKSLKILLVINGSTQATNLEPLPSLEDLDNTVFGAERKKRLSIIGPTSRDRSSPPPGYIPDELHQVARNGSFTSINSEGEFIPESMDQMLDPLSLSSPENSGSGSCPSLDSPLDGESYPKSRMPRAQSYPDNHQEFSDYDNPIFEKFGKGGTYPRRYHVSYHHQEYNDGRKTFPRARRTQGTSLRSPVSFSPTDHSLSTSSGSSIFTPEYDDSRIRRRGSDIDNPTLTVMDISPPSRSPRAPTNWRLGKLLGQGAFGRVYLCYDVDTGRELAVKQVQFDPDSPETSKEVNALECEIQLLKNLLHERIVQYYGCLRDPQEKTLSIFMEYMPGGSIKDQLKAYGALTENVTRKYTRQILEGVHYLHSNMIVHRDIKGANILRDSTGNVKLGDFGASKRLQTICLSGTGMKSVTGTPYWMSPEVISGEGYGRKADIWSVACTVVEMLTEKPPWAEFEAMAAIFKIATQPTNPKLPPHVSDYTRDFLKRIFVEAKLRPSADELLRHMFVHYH

[9] = biological target: Serine/threonine-protein kinase PAK 4 (Homo sapiens, UniProt O96013); assay: Competitive binding affinity to human PAK4
Chain of Serine/threonine-protein kinase PAK 4 (O96013 whole entry): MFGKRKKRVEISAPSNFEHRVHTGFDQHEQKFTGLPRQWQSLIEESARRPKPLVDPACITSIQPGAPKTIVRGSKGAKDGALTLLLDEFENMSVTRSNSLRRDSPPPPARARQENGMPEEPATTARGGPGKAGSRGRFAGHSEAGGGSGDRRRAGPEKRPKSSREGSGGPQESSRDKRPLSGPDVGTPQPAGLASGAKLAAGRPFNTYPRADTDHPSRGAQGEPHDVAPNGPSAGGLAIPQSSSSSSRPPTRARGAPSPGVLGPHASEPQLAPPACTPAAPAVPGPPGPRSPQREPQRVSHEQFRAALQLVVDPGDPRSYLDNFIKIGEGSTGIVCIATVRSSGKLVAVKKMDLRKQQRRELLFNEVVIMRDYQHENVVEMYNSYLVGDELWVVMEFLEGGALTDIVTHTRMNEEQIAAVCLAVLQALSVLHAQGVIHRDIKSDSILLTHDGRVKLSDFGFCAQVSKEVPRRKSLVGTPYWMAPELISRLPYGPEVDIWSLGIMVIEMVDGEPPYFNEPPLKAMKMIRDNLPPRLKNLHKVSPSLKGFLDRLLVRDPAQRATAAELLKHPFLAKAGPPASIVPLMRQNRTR

[10] = Drug uptake in Lewis rat blood at 22 mg/kg, po measured after 2 hrs; format: ADME, organism-based; set-up: dose 22 mg/kg, route oral; settings: read-out: Drug uptake
In short: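 Single oral dose of 22 mg/kg to Lewis rats; blood sampled at 2, 4 and 24 h after dosing for compound level and ex vivo FcγR-induced phospho-SLP76 in peripheral blood monocytes.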

Rattus norvegicus [11] = assay: Antiarthritic activity in Lewis rat collagen-induced arthritis model assessed as reversal of paw swelling at 3 to 30 mg/kg, po qd administered on day 15 post immunization measured after day 28; format: functional, organism-based
In short: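 Collagen arthritis in female Lewis rats (porcine collagen day 0, boost day 7); swollen-joint rats randomized and given oral doses of 3, 10 or 30 mg/kg once daily, days 15–28. Swelling scored visually three times a week, per paw 0−3 metatarsal plus 0−3 ankle, composite 0−12 per rat; group means calculated.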

[12] = Drug uptake in blood of Lewis rat collagen-induced arthritis model at 30 mg/kg, po qd administered on day 15 post immunization measured at 8 hrs on day 18; format: ADME, organism-based; set-up: dose 30 mg/kg, route oral; settings: read-out: Drug uptake
In short: (§2)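 Collagen-arthritic Lewis rats given 3, 10 or 30 mg/kg p.o. once daily from day 15; blood levels measured on day 18 (third day of treatment) at 4, 8 and 24 h after dosing.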

[13] = Drug uptake in blood of Lewis rat collagen-induced arthritis model at 10 mg/kg, po qd administered on day 15 post immunization measured at 24 hrs on day 18; format: ADME, organism-based; set-up: dose 10 mg/kg, route oral; settings: read-out: Drug uptake; in short: as §2
Rattus norvegicus [14] = assay: In vivo inhibition of Syk in Lewis rat assessed as reduction in FcgR-induced SLP76 phosphorylation in peripheral blood monocytes at 3 to 30 mg/kg, po measured after 2 to 24 hrs; format: functional, organism-based; set-up: route oral
Canis familiaris [15] = organism: Canis familiaris; assay: Hepatotoxicity in dog assessed as bile plugs measured for 4 weeks by GLP study; format: toxicity, organism-based, Canis lupus familiaris; settings: in vivo, 672 h
[16] = biological target: Voltage-gated inwardly rectifying potassium channel KCNH2 (Homo sapiens, UniProt Q12809); assay: Inhibition of human ERG by GLP study
Chain of Voltage-gated inwardly rectifying potassium channel KCNH2 (Q12809 whole entry): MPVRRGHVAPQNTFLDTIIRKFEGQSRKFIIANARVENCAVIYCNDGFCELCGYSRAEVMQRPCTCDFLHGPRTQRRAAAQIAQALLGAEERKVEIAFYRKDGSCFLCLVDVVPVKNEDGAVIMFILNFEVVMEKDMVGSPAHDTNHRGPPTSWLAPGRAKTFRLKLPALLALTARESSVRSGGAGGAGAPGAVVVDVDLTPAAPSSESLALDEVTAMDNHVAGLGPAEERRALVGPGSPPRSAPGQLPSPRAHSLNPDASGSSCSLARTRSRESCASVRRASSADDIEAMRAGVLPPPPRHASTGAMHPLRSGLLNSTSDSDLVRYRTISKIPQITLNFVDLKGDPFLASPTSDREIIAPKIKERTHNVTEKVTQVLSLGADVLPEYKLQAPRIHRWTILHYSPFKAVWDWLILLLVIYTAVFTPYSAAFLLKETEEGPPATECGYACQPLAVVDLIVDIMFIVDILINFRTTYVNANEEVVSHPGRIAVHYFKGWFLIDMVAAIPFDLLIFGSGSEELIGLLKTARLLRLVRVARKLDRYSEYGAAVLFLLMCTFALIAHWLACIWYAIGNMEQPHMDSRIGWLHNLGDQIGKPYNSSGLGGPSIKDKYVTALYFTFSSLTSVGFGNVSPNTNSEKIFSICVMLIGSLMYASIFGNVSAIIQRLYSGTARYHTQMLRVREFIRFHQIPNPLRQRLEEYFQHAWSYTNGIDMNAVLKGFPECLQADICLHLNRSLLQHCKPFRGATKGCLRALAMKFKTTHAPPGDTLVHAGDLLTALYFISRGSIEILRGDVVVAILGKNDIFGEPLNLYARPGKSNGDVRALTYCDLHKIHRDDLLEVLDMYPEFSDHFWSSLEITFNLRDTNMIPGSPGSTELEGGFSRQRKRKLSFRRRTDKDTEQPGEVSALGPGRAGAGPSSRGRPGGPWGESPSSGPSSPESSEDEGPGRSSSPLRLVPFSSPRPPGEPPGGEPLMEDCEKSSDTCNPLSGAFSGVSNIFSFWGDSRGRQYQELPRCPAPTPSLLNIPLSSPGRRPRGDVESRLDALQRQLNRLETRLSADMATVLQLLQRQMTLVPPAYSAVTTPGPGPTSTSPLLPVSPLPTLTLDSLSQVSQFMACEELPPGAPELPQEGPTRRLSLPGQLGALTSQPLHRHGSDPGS

[17] = Drug metabolism in liver microsomes (unknown origin); format: ADME
Rattus norvegicus [18] = organism: Rattus norvegicus; assay: Drug metabolism in rat; format: ADME, organism-based; settings: in vivo

With NC(=O)c1nnc(N[C@@H]2CCCC[C@@H]2N)nc1Nc1cccc2cc[nH]c12 the IC50 [1] was 99 nM, the clearance [2] was 31 mL/min/kg and the AUC/dose (Rattus norvegicus [3]) was 1459 nM·h. It also gave a Cmax/dose (Rattus norvegicus [4]) of 80 nM, an AUC/dose (Canis familiaris [5]) of 1836 nM·h and a bioavailability [6] of 54%. For the same compound, the Kd [7] was 71 nM, the Kd [8] was 140 nM and the Kd [9] was 17 nM. For the same compound, the concentration at 2 h [10] was 900 nM, the Activity (Rattus norvegicus [11]) was “Active” and the concentration at 8 h [12] was 1720 nM. The concentration at 24 h [13] was 156 nM, the IC50 (Rattus norvegicus [14]) was 189 nM and the Activity (Canis familiaris [15]) was “Toxic”. For the same compound, the IC50 [16] was 5000 nM, the Drug metabolism [17] was “metabolite_notdetected” and the Drug metabolism (Rattus norvegicus [18]) was “metabolite_notdetected”.
